The values that follow come from ChEMBL document CHEMBL3352173, “Optimization of pyrrolamide topoisomerase II inhibitors toward identification of an antibacterial clinical candidate (AZD5099)” (J Med Chem, 2014).

The target in data set [1] is T1, ATP-binding cassette sub-family C member 2 (Homo sapiens, UniProt Q92887). Description: Stimulation of ATPase activity of human MRP2 assessed as inorganic phosphate.
Data set [2] deals with T1, ATP-binding cassette sub-family C member 2. In words: Inhibition of ATPase activity of human MRP2 assessed as inorganic phosphate.
Data set [3] addresses T2, ATP-binding cassette sub-family C member 2 (Rattus norvegicus, UniProt Q63120). Description: Stimulation of ATPase activity of rat Mrp2 assessed as inorganic phosphate.
For data set [4], the target named is T2, ATP-binding cassette sub-family C member 2. Description: Inhibition of ATPase activity of rat Mrp2 assessed as inorganic phosphate.
For data set [5], the system named is Haemophilus influenzae. In words: Antimicrobial activity against Haemophilus influenzae by broth microdilution/CLSI method. The data set is classed as functional. The conditions noted are these: Haemophilus influenzae; for MIC: read-out: MIC. (Broth dilution looks for growth in wells or tubes with falling amounts of substance.)
The nature of data set [6]: Clearance in Wistar rat at 10 mg/kg, iv. Type of data set: ADME, organism-based. Set-up: dose 10 mg/kg, route intravenous. The settings on record: in vivo.
Data set [7] has as its target DNA gyrase subunit B (Staphylococcus aureus, UniProt P0A0K8). In words: Inhibition of ATPase activity of Staphylococcus aureus GyrB. In outline: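 IC50 was determined against S. aureus GyrB in the routine screening assay. The enzyme concentration limits resolution below 10 nM.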
In data set [8] the test system is Streptococcus pneumoniae. Description: Antibacterial activity against Streptococcus pneumoniae by broth microdilution/CLSI method. The data set is classed as functional. The conditions noted are these: Streptococcus pneumoniae; read-out: MIC.
Data set [9] concerns Streptococcus pyogenes. Description: Antimicrobial activity against Streptococcus pyogenes by broth microdilution/CLSI method. The data set is classed as functional.
For data set [10], the system named is Staphylococcus aureus. In words: Antimicrobial activity against methicillin-sensitive Staphylococcus aureus by broth microdilution/CLSI method. Type of data set: functional. The conditions noted are these: Staphylococcus aureus; read-out: MIC.
Data set [11] concerns Staphylococcus aureus. Description: Antimicrobial activity against methicillin, quinolone-resistant Staphylococcus aureus by broth microdilution/CLSI method. The data set is classed as functional. The settings on record: Staphylococcus aureus; read-out: MIC.
Data set [12] concerns Moraxella catarrhalis. Description: Antimicrobial activity against Moraxella catarrhalis by broth microdilution/CLSI method. Type of data set: functional. The settings on record: Moraxella catarrhalis; read-out: MIC.
Data set [13] concerns Escherichia coli. In words: Antimicrobial activity against wild-type Escherichia coli Eco523 by broth microdilution/CLSI method. The data set is classed as functional. The settings on record: Escherichia coli, Eco523; read-out: MIC.
Data set [14] concerns Escherichia coli. Description: Antimicrobial activity against Escherichia coli tolC- by broth microdilution/CLSI method. Type of data set: functional. The settings on record: Escherichia coli; read-out: MIC.
The nature of data set [15]: Dissociation constant, pKa of the compound. Type of data set: physicochemical.
The nature of data set [16]: Percentage unbound in mouse plasma. Type of data set: ADME, cell-free.
Data set [17] can be described thus: Clearance in CD1 mouse at 10 mg/kg, iv. Type of data set: ADME, organism-based. Also on record: dose 10 mg/kg, route intravenous. The conditions noted are these: in vivo.
Data set [18] can be described thus: Percentage unbound in rat plasma. Type of data set: ADME, cell-free.
Data set [19] is described as follows: Bioavailability in Wistar rat at 10 mg/kg, […]. The data set is classed as ADME, organism-based. The settings on record: in vivo.
Data set [20] is described as follows: Percentage unbound in dog plasma. Type of data set: ADME, cell-free, Canis lupus familiaris.
Data set [21] is described as follows: Clearance in dog at 10 mg/kg, iv. The settings on record: plasma. Set-up: dose 10 mg/kg, route intravenous. The data set is classed as ADME, organism-based, Canis lupus familiaris.
Data set [22] can be described thus: Clearance in TR-negative Wistar rat at 10 mg/kg, iv. Type of data set: ADME, organism-based. Set-up: dose 10 mg/kg, route intravenous. The settings on record: in vivo.
Data set [23] concerns Staphylococcus aureus. In words: Antimicrobial activity against Staphylococcus aureus by broth microdilution/CLSI method. The data set is classed as functional.
Data set [24] concerns Enterococcus faecalis. Description: Antimicrobial activity against Enterococcus faecalis by broth microdilution/CLSI method. Type of data set: functional.
For data set [25], the system named is Enterococcus faecium. Description: Antimicrobial activity against Enterococcus faecium by broth microdilution/CLSI method. The data set is classed as functional.
The subject of data set [26] is Haemophilus influenzae. Description: Antimicrobial activity against amoxicillin-resistant Haemophilus influenzae by broth microdilution/CLSI method. The data set is classed as functional.
Data set [27] relates to Staphylococcus aureus. Description: Antimicrobial activity against methicillin-resistant Staphylococcus aureus by broth microdilution/CLSI method. Type of data set: functional.
Data set [28] deals with Enterococcus faecalis. In words: Antimicrobial activity against vancomycin-resistant Enterococcus faecalis by broth microdilution/CLSI method. Type of data set: functional.
Data set [29] can be described thus: Octanol-phosphate buffer distribution coefficient, log D of the compound at pH 7.4 by shake flask method. Type of data set: physicochemical.
Data set [30] can be described thus: Percentage unbound in human plasma. The data set is classed as ADME, cell-free.
Data set [31] is described as follows: Solubility of the compound. Type of data set: physicochemical.
Data set [32] is described as follows: Ratio of MIC for methicillin, quinolone-resistant Staphylococcus aureus to fraction unbound in human plasma. Type of data set: ADME.
A short description of data set [33]: Clearance in rat at 10 mg/kg, iv. Type of data set: ADME, organism-based. Also on record: dose 10 mg/kg, route intravenous. The settings on record: in vivo.
Data set [34] can be described thus: Bioavailability in CD1 mouse at 10 mg/kg, […]. The data set is classed as ADME, organism-based. The settings on record: in vivo.
A short description of data set [35]: Bioavailability in dog at 10 mg/kg, iv. Type of data set: ADME, organism-based, Canis lupus familiaris. The conditions noted are these: plasma.

In brackets after ≈: the same amount, converted by molar mass.

T1 sequence (Q92887 whole entry): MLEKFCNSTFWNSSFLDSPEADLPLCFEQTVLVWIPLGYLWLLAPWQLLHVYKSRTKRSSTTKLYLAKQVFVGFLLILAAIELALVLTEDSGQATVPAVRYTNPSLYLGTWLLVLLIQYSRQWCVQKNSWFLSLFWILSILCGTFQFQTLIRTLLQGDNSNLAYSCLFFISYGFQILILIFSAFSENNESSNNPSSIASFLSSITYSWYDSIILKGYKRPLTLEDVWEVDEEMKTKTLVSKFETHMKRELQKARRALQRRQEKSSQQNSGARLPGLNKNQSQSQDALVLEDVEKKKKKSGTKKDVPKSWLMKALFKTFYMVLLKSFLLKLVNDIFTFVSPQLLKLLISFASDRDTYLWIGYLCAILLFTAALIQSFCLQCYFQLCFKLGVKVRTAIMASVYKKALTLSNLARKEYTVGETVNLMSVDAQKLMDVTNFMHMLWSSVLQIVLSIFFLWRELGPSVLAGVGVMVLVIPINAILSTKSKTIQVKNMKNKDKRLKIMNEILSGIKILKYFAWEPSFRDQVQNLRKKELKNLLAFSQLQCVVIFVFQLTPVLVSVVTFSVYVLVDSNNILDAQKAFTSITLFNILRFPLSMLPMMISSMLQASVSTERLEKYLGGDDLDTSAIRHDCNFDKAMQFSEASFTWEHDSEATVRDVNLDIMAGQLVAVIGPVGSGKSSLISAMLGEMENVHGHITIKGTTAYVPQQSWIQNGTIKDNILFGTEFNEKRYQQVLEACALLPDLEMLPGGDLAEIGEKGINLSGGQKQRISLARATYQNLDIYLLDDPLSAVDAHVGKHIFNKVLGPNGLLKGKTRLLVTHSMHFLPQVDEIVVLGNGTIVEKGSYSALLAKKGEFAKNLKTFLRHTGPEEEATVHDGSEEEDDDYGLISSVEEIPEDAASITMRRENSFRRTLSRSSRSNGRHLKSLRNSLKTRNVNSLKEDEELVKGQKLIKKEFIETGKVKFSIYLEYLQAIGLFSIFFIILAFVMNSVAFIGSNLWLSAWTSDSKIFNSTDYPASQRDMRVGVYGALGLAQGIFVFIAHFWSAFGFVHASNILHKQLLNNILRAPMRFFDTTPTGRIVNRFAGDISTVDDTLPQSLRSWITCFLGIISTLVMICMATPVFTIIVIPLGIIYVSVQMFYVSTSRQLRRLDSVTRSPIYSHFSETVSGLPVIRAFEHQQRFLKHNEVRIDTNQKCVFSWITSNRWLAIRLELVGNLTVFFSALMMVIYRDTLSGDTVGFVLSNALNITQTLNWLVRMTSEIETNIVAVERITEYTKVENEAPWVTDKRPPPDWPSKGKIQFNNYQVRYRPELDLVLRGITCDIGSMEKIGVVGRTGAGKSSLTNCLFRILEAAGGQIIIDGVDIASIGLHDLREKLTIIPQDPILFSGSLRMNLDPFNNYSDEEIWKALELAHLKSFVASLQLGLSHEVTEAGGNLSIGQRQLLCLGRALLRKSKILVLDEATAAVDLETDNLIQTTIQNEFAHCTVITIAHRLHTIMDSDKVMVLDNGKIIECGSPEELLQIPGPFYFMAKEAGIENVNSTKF
T2 sequence (Q63120 whole entry): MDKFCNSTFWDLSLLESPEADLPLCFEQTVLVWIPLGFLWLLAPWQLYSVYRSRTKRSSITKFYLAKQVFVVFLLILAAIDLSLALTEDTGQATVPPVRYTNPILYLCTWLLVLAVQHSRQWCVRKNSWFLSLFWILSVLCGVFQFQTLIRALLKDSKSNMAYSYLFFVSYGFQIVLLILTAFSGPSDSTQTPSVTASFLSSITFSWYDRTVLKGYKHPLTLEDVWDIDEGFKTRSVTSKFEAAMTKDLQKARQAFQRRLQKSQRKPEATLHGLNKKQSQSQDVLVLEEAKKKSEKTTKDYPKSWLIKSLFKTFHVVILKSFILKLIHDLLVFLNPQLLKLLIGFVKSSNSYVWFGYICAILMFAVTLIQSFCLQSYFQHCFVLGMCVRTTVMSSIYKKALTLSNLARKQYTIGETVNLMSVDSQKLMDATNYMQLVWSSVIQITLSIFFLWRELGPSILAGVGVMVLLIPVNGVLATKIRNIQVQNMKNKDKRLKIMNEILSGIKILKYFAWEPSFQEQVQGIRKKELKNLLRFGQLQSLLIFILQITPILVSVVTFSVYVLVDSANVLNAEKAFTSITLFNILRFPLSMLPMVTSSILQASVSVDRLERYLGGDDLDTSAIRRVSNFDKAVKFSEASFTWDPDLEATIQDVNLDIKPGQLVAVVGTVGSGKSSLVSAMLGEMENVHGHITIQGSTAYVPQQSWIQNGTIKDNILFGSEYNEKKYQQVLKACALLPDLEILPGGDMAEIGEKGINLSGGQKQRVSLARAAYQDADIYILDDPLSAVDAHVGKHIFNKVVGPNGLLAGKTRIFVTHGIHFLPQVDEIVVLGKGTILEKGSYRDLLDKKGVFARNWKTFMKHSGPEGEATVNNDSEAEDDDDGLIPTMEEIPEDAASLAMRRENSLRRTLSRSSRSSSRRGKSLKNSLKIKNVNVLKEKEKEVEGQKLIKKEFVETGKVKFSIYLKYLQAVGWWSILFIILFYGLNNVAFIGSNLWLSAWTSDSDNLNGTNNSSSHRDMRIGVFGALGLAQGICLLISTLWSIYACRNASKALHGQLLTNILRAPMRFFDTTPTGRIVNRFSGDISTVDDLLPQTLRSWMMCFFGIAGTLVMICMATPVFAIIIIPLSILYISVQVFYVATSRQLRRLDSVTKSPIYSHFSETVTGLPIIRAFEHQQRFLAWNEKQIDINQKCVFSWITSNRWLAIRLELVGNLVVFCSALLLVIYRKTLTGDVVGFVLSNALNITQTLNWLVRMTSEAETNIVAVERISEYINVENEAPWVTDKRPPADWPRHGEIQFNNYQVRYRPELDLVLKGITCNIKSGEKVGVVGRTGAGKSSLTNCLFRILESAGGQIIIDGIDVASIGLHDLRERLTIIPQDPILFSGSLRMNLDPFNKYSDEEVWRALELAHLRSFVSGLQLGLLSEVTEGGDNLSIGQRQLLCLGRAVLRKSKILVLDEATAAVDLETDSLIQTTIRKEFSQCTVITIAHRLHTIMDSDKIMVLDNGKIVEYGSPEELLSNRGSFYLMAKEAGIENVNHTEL
Chain of DNA gyrase subunit B (P0A0K8 whole entry): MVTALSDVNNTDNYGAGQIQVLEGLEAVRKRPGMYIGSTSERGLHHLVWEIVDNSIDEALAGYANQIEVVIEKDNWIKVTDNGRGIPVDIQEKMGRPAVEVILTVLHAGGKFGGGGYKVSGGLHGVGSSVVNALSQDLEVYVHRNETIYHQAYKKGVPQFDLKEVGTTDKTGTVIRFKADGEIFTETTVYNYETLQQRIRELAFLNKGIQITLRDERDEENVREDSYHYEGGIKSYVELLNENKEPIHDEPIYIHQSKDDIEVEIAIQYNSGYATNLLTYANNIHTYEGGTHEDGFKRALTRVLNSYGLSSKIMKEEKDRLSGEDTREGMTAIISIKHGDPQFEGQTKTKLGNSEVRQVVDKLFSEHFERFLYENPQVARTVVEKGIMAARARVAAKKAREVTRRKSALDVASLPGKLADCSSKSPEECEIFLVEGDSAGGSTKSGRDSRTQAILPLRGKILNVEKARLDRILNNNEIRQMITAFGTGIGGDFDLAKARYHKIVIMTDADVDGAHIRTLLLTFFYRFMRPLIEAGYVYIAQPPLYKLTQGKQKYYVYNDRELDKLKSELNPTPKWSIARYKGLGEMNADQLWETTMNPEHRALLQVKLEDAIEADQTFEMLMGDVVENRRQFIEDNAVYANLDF

For `Cc1[nH]c(C(=O)NC2CCN(c3ncc(C(=O)O)s3)CC2)c(Cl)c1Cl`, the EC50 (in general, the concentration needed to bring the measured effect to its halfway point) was 145 µM in data set [1] and 27 µM in [3]. Besides, the IC50 (in general, the concentration at which inhibition is half-maximal) was over 200 µM in [2], over 200 µM in [4] and 0.062 µM in data set [7]. Moreover, the MIC in [5] turned out to be 0.5 µg/mL (≈ 1.24 µM); in data set [8], 0.81 µg/mL (≈ 2.01 µM); in [9], 0.79 µg/mL (≈ 1.96 µM); in data set [10], 11 µg/mL (≈ 27.3 µM); in data set [11], 13 µg/mL (≈ 32.2 µM); in data set [12], 2.2 µg/mL (≈ 5.46 µM). Besides, the MIC in data set [13] is over 64 µg/mL; in data set [14], 0.22 µg/mL (≈ 0.546 µM). In addition, the clearance (in general, the rate of elimination divided by the concentration) in data set [6] was found to be 78 mL/min/kg; in data set [17] it was 15.5 mL/min/kg; in data set [21], 3 mL/min/kg; in [22], 20 mL/min/kg. In [15], the pKa (usually the pH at which an ionisable group is half protonated) came out at 3.4. The free fraction (fraction unbound) (usually free concentration divided by total concentration) in data set [16] turned out to be 0.089; in data set [18], 0.086; in data set [20], 0.12. In data set [19], the bioavailability (as a rule, the share of a dose that reaches the circulation, judged against a reference dose that is usually intravenous) is 6.7%.
Take `CC[C@H]1OC(=O)[C@H](C)[C@@H](O[C@H]2C[C@@](C)(OC)[C@@H](O)[C@H](C)O2)[C@H](C)[C@@H](O[C@@H]2O[C@H](C)C[C@H](N(C)C)[C@H]2O)[C@](C)(O)C[C@@H](C)CN(C)[C@H](C)[C@@H](O)[C@]1(C)O` [AZITHROMYCIN]: the MIC90 in [23] was over 128 µg/mL; in data set [24], over 128 µg/mL; in [25] it was over 128 µg/mL; in [26], 2 µg/mL (≈ 2.67 µM); in data set [5], 2 µg/mL (≈ 2.67 µM).
Take `C[C@H]1COc2c(N3CCN(C)CC3)c(F)cc3c(=O)c(C(=O)O)cn1c23.C[C@H]1COc2c(N3CCN(C)CC3)c(F)cc3c(=O)c(C(=O)O)cn1c23.O` [LEVOFLOXACIN]: the MIC90 in [23] is 32 µg/mL; in data set [27], 64 µg/mL; in data set [24] it was 32 µg/mL; in [28], 64 µg/mL; in [25], over 128 µg/mL; in data set [26], 0.015 µg/mL. For the same molecule, the MIC90 in [5] was 0.015 µg/mL.
Take `COCCNC(=O)c1nc(N2CC[C@@H](NC(=O)c3[nH]c(C)c(Cl)c3Cl)[C@@H](OC)C2)sc1C(=O)O`: the EC50 in data set [1] and in data set [3] was over 200 µM throughout. Besides, the IC50 in data set [2] is 100 µM; in data set [4], 78 µM; in data set [7] it was under 0.01 µM. For the same molecule, the MIC in data set [5] was 0.15 µg/mL (≈ 0.281 µM); in [8], 0.018 µg/mL (≈ 0.0337 µM); in [9], 0.017 µg/mL (≈ 0.0318 µM); in data set [10], 0.078 µg/mL (≈ 0.146 µM); in data set [11], 0.089 µg/mL (≈ 0.167 µM); in data set [12], 0.17 µg/mL (≈ 0.318 µM). The MIC worked out at 24 µg/mL (≈ 44.9 µM) in data set [13] and 0.62 µg/mL (≈ 1.16 µM) in data set [14]. Further, the clearance in data set [6] stood at 2.1 mL/min/kg; in [33], 9.5 mL/min/kg; in [17], 57 mL/min/kg; in data set [21] it was 3 mL/min/kg; in [22], 1.5 mL/min/kg. Besides, the logD (as a rule, lipophilicity at a set pH, counting ionised and neutral species) in [29] was determined as 1.2. In addition, the free fraction (fraction unbound) in data set [30] came out at 0.027; in data set [16] it was 0.0585; in data set [18], 0.038; in data set [20], 0.082. The amount in solution in data set [31] (solubility) came to 880 µM (≈ 470 µg/mL). For the same molecule, the Ratio in [32] turned out to be 3.3. This molecule came in with a pKa in [15] of 4.4. In addition, the bioavailability in data set [34] came out at 57%; in data set [19], 34%; in [35], 100%.
